Screens (PubChem BioAssay)
Sampled rows, rich in hits. Any-hit rate of the full collection: about 2.9%.
M1 PAM parental: nonselective activator or artifact in parental CHO-K1 calcium assay | ATP EC20, Fluo-8 calcium fluorescence; 0% at ATP EC20, 100% at ATP max | activation, % at 3 µM | actives 0.02% (n = 360,000) | AID 602247;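 active = activation above the run cutoff, the mean activation of all test compounds plus 3 SD, cut at about 40% in these data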;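 also: peak over basal fluorescence ratio in a 140 s read after ATP addition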
CHO-K1 Ca antag: nonselective inhibitor or artifact in parental CHO-K1 cells | ATP-induced calcium, Fluo-8 fluorescence | inhibition, % at 3 µM | actives 0.6% (n = 360,000);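 active = inhibition above a per-plate cutoff, the plate's mean sample inhibition plus 3 SD, cut at about 24% in these data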
OX1R antag-1: blocks the human orexin 1 receptor | O43613 | CHO/OX1R cells, Fluo-8 calcium fluorescence, orexin A | inhibition, % at 5 µM | actives 0.43% (n = 330,000) | AID 434989;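 active = inhibition above its plate's threshold, mean inhibition of all tested compounds on the plate plus 3 SD, cut at about 37% in these data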
Target sequence (O43613 whole entry, looked up): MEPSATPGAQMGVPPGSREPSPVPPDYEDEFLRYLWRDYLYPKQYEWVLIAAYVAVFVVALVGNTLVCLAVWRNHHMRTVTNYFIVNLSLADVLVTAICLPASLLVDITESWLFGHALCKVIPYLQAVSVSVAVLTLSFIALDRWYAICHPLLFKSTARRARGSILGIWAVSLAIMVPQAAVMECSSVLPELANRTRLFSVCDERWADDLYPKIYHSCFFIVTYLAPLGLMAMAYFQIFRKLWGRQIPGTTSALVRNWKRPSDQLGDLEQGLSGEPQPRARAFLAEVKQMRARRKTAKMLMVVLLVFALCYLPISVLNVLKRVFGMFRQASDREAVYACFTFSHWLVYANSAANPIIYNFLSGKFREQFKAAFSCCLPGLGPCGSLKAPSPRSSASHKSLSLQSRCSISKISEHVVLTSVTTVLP
OX1R antag-2: antagonists of human orexin 1 receptor (OX1R). AID 485270. actives 1.8% (n = 330,000). OX1R-expressing cells, FRET antagonist read-out. inhibition, % at 6.6 µM; in the data active = inhibition mostly above about 38%, no sharp cut-off; inactive = mostly below about 40%
CHO parental Ca: counter-screen: ATP calcium response change in parental CHO cells; parental CHO-K1, ATP-induced calcium, Fluo-8 fluorescence; inhibition, % at 5.6 µM; actives 0.63% (n = 330,000); AID 463079;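 active = inhibition above that plate's mean sample inhibition plus 3 SD, cut at about 26% in these data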
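test system = CHO parental line | reagent = ATP stimulus | measured by = intracellular calcium via Fluo-8 no-wash fluorescent dye | control set = ATP and no-ATP DMSO wells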
M1 ag parental: M1 agonist counterscreen hit in parental CHO-K1 cells; Fluo-8 calcium fluorescence; scaled to maximal ATP response, vehicle zero; activation, % at 3 µM; actives 0.48% (n = 360,000); AID 602248; in the data active = activation above about 15%;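 also: untransfected CHO-K1 host cells lacking M1 receptor as counterscreen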
OX1R HTRF conf: OX1R (human) antagonism, HTRF confirmed | OX1R-expressing cells, HTRF antagonist assay | inhibition, % at 6.6 µM | AID 492964 | actives 49% (n = 1,800) | shares compounds with OX1R antag-2; in the data active = inhibition above about 55%;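 also: CHO cells expressing OX1R stimulated with orexin A at about EC80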
CHO-K1 HTRF: counter-screen for OX1R antagonists: effect in parental CHO-K1 cells; HTRF counterscreen; AID 493232; actives 48% (n = 1,800); shares compounds with OX1R antag-2; inhibition, % at 6.6 µM; in the data active = inhibition above about 17%
Hits are given with their value.

What do the screens show for `O=C(COC(=O)c1ccc2c(c1)OCCO2)Nc1ccc(F)cc1`?
M1 PAM parental: inactive; CHO-K1 Ca antag: inactive; M1 ag parental: inactive

How did COc1ccc(N2CC(C(=O)N3CCCC(C)C3)CC2=O)cc1 (stereo not drawn) do in these assays?
M1 PAM parental: inactive; CHO-K1 Ca antag: inactive; OX1R antag-1: inactive; OX1R antag-2: inactive; CHO parental Ca: inactive; M1 ag parental: inactive

What do the screens show for `COCC1=C(C(=O)OC)C(c2cccs2)n2ncnc2N1` (stereo not drawn)?
M1 PAM parental: inactive; CHO-K1 Ca antag: inactive; OX1R antag-1: inactive; OX1R antag-2: inactive; CHO parental Ca: inactive; M1 ag parental: inactive

What do the screens show for `CC1(C)CC(=O)C(C=NCCN2CCOCC2)=C(O)C1`?
M1 PAM parental: inactive; CHO-K1 Ca antag: inactive; OX1R antag-1: inactive; OX1R antag-2: inactive; CHO parental Ca: inactive; M1 ag parental: inactive

Results for Cc1cc[n+](C2=C([O-])c3ccccc3C(=O)/C2=N\S(=O)(=O)c2cccs2)cc1C ?
M1 PAM parental: inactive; CHO-K1 Ca antag: inactive; OX1R antag-1: inactive; OX1R antag-2: 106; CHO parental Ca: inactive; M1 ag parental: inactive; OX1R HTRF conf: inactive; CHO-K1 HTRF: 25

What do the screens show for `O=[N+]([O-])c1ccc(-n2nncc2-c2ccc(Cl)cc2)cc1`?
M1 PAM parental: inactive; CHO-K1 Ca antag: inactive; OX1R antag-1: inactive; OX1R antag-2: inactive; CHO parental Ca: inactive; M1 ag parental: inactive

How did COc1cccc2sc(Nc3nc(-c4ccncc4)cs3)nc12 do in these assays?
M1 PAM parental: inactive; CHO-K1 Ca antag: inactive; OX1R antag-1: inactive; OX1R antag-2: 82.3; CHO parental Ca: inactive; M1 ag parental: inactive; OX1R HTRF conf: 97.5; CHO-K1 HTRF: inactive

What do the screens show for `O=C(NCCc1ccccc1)C(=O)NCCC1CCCCN1S(=O)(=O)c1ccccc1` (stereo not drawn)?
M1 PAM parental: inactive; CHO-K1 Ca antag: inactive; OX1R antag-1: inactive; OX1R antag-2: inactive; CHO parental Ca: inactive; M1 ag parental: inactive

How did Cn1nc(-c2ccc(Cl)cc2)cc1NC(=O)CSCC(=O)O do in these assays?
M1 PAM parental: inactive; CHO-K1 Ca antag: inactive; OX1R antag-1: inactive; OX1R antag-2: inactive; CHO parental Ca: inactive; M1 ag parental: inactive

What do the screens show for `N=c1c(C(=O)NCc2ccco2)cc2c(=O)n3ccccc3nc2n1CCc1ccccc1`?
M1 PAM parental: inactive; CHO-K1 Ca antag: inactive; OX1R antag-1: inactive; OX1R antag-2: 114.0; CHO parental Ca: inactive; M1 ag parental: inactive; OX1R HTRF conf: inactive; CHO-K1 HTRF: 41.9

What do the screens show for `Nc1ncc(Br)cc1S(=O)(=O)NCCC(=O)N1CCN(c2ccccc2)CC1`?
M1 PAM parental: inactive; CHO-K1 Ca antag: inactive; OX1R antag-1: inactive; OX1R antag-2: inactive; CHO parental Ca: inactive; M1 ag parental: inactive

How did COc1ccc(C)cc1NC(=O)C1CCN(S(=O)(=O)c2ccccc2)CC1 do in these assays?
M1 PAM parental: inactive; CHO-K1 Ca antag: inactive; OX1R antag-1: inactive; OX1R antag-2: inactive; CHO parental Ca: inactive; M1 ag parental: inactive

Results for CCN(C(=O)CSc1ccc2ccccc2n1)C1CCCCC1 ?
M1 PAM parental: inactive; CHO-K1 Ca antag: inactive; OX1R antag-1: inactive; OX1R antag-2: inactive; CHO parental Ca: inactive; M1 ag parental: inactive

How did CSc1nncn1/N=C/c1ccc([N+](=O)[O-])cc1 do in these assays?
M1 PAM parental: inactive; CHO-K1 Ca antag: inactive; OX1R antag-1: inactive; OX1R antag-2: 90; CHO parental Ca: inactive; M1 ag parental: inactive; OX1R HTRF conf: inactive; CHO-K1 HTRF: 46

Results for Cn1cc(Br)c(C(=O)Nc2sc3c(c2C(N)=O)CCC3)n1 ?
M1 PAM parental: inactive; CHO-K1 Ca antag: inactive; OX1R antag-1: inactive; OX1R antag-2: 78.7; CHO parental Ca: inactive; M1 ag parental: inactive; OX1R HTRF conf: inactive; CHO-K1 HTRF: inactive

Results for COc1cccc2oc3ccc(C#Cc4ccccn4)cc3c(=O)c12 ?
M1 PAM parental: inactive; CHO-K1 Ca antag: inactive; OX1R antag-1: inactive; OX1R antag-2: 85; CHO parental Ca: inactive; M1 ag parental: inactive; OX1R HTRF conf: 91; CHO-K1 HTRF: inactive

What do the screens show for `CC(=O)Nc1ccc(Nc2cc(N(C)C)c3nonc3c2[N+](=O)[O-])cc1`?
M1 PAM parental: inactive; CHO-K1 Ca antag: inactive; M1 ag parental: inactive

Results for O=C(O)c1cccc(NC(=S)N/N=C/c2ccccc2OCc2cccc(Br)c2)c1 ?
M1 PAM parental: inactive; CHO-K1 Ca antag: inactive; M1 ag parental: inactive

What do the screens show for `O=C(NCc1ccco1)c1cc([N+](=O)[O-])cc([N+](=O)[O-])c1`?
M1 PAM parental: inactive; CHO-K1 Ca antag: inactive; OX1R antag-1: inactive; OX1R antag-2: 118.3; CHO parental Ca: inactive; M1 ag parental: inactive; OX1R HTRF conf: 54.9; CHO-K1 HTRF: 69.0

What do the screens show for `Cn1c(=O)c(=O)n(C)c2cc([N+](=O)[O-])c([N+](=O)[O-])cc21`?
M1 PAM parental: inactive; CHO-K1 Ca antag: inactive; OX1R antag-1: inactive; OX1R antag-2: 115.5; CHO parental Ca: inactive; M1 ag parental: inactive; OX1R HTRF conf: inactive; CHO-K1 HTRF: 62.7

How did COc1ccc(/C(O)=C2\C(=O)C(=O)N(CCN3CCOCC3)C2c2ccccc2OC)cc1 (stereo not drawn) do in these assays?
M1 PAM parental: inactive; CHO-K1 Ca antag: inactive; M1 ag parental: inactive

What do the screens show for `COc1ccc(NC(=O)CSc2nnnn2C)c([N+](=O)[O-])c1`?
M1 PAM parental: inactive; CHO-K1 Ca antag: inactive; OX1R antag-1: inactive; OX1R antag-2: 117.4; CHO parental Ca: inactive; M1 ag parental: inactive; OX1R HTRF conf: inactive; CHO-K1 HTRF: 46.1

Results for O=C1c2ccccc2S(=O)(=O)c2cc(C(=O)N3CCC(N4CCCC4)CC3)ccc21 ?
M1 PAM parental: inactive; CHO-K1 Ca antag: inactive; OX1R antag-1: inactive; OX1R antag-2: 101; CHO parental Ca: inactive; M1 ag parental: inactive; OX1R HTRF conf: inactive; CHO-K1 HTRF: 88

Results for O=C(CCc1nnc(Cc2c[nH]c3ccccc23)o1)NCCC1CCCCO1 (stereo not drawn) ?
M1 PAM parental: inactive; CHO-K1 Ca antag: inactive; M1 ag parental: inactive

What do the screens show for `Cc1ccccc1-c1nc2sc3c(c2c(=O)n1N)CCCC3`?
M1 PAM parental: inactive; CHO-K1 Ca antag: inactive; OX1R antag-1: inactive; OX1R antag-2: inactive; CHO parental Ca: inactive; M1 ag parental: inactive

How did O=C(/C=C/c1ccccc1Cl)OCC(=O)N1CCCC1 do in these assays?
M1 PAM parental: inactive; CHO-K1 Ca antag: inactive; OX1R antag-1: inactive; OX1R antag-2: inactive; CHO parental Ca: inactive; M1 ag parental: inactive
